In the library only some 27% were active in any assay of this set; here they are far more common.
CYP2C19 act – human CYP2C19 activators, primary screen, biochemical, luminescence. Cytochrome P450 2C19 (Homo sapiens), P33261. recombinant CYP2C19, luciferin-H EGE luminescence; active compounds read high; 0 = fully inhibited enzyme, 1 = untreated enzyme. activation factor at 5 µM. 96,000 tested, under 10 active. AID 1025, 2008;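 active means activation factor of at least 2 at 5 µM in the primary screen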;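 further: 0 = wells with 2.5 mM tranylcypromine and 1 = vehicle-only wells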
CYP2C9 activ – human CYP2C9 activators, primary screen, biochemical, luminescence; Cytochrome P450 2C9 (Homo sapiens), P11712; recombinant CYP2C9, luciferin-H conversion; active compounds read high; factor 1 = untreated enzyme, 0 = blocked; activation factor at 5 µM; hit rate 1.4% among 96,000; AID 1024, 2008;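 active means activation factor of 2 or more for CYP2C9 at a 5 µM dose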;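 further: 0 = sulfaphenazole-blocked wells and 1 = vehicle-only wells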
Target sequence (P11712 whole entry, looked up): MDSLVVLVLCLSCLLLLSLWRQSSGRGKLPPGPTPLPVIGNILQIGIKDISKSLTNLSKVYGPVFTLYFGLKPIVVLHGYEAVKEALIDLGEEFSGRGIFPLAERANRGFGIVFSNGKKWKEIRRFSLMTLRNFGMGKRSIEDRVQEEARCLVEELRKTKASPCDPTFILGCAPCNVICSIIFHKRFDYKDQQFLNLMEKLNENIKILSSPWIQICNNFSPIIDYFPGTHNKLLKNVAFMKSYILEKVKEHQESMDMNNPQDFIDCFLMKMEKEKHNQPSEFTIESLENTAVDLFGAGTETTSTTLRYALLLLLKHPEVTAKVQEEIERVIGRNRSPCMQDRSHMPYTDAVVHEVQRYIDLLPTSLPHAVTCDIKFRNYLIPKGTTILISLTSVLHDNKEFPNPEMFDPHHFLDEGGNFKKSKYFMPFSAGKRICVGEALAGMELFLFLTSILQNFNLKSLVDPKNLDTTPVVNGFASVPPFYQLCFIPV
Cav32 inh – Cav3.2 calcium influx blockers – cell-based, Fluo-4 calcium fluorescence, FDSS, MLSMR library, primary screen | hit rate 4% among 100,000 | Cav3.2-expressing cells; active compounds read low | B-score at 10 µM;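 active means single-dose well whose peak fluorescence ratio is a statistical outlier from its plate by either plate-standardised score or position-corrected B-score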
Rev-RRE block – HIV-1 Rev-RRE binding inhibitors, primary screen, biochemical, FRET, protein-RNA interaction | P05866 | Rev peptide-RRE RNA binding | inhibition, % at 8 µM | hit rate 0.79% among 97,000 | AID 704, 2007;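 active means inhibition above the screen-wide mean plus 3 SD, cut at about 35% in these data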;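 further: 0% = median DMSO wells and 100% = median Neomycin B control wells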
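System: Cy5-labelled duplex RRE RNA binding fluorescein-labelled HIV Rev peptide; Signal: fluorescein-to-Cy5 FRET, 480 nm excitation; Also added: labelled Rev peptide; Compound: one concentration, 8 µM nominal; Buffer or medium: HEPES pH 7.5 salt buffer with EDTA; Read-out: % inhibition of FRET ratio versus controls; Schedule: 5 min preincubation and 15 min binding, 25 °C.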
CYP2C9 inhib – blockers of cytochrome P450 2C9 activity – biochemical, luminescence, ADME assay, primary screen; inhibition, % at 5 µM; CYP2C9 Supersomes, luciferin-H conversion; P11712; hit rate 20% among 96,000;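 active means blocking of liver enzyme CYP2C9 beyond about 50% at 5 µM, limit read from the data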
CYP2C19 inh – blockers of cytochrome P450 2C19 activity – biochemical, luminescence, ADME assay, primary screen; P33261; CYP2C19 Supersomes, luciferin-H EGE luminescence, 30 min; inhibition, % at 5 µM; hit rate 21% among 96,000; AID 778, 2007;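 active means CYP2C19 inhibition above a set limit at 5 µM in the primary screen, cut at about 50% in these data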;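 further: plate controls were negative control wells for no effect and 2.5 mM tranylcypromine positive control for full effect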
Starred values were filed as active, the others as inactive; . = no result shown.

SMILES	CYP2C19 act	CYP2C9 activ	Cav32 inh	Rev-RRE block	CYP2C9 inhib	CYP2C19 inh
CC(=O)c1ccc(NC(=O)N[C@@H](CC(C)C)C(=O)O)cc1	1.1	1.1	1.08	2.6	-7.0	-8.5
O=C(CCN1C(=O)/C(=C/C=C/c2ccccc2)SC1=S)Nc1nccs1	1.1	0.9	.	5.7	8.7	-7.1
CCCC(=O)c1c[nH]c(C(=O)NCCCN2CCOCC2)c1	1.1	1.2	-0.071	1.9	-15.9	-12.8
COC(=O)CC1=C(C(=O)OC)C(c2cc(OC)c(OC)cc2OC)C(C#N)=C(N)O1 (configuration not stated)	0.7	0.5	0.89	4.1	48.6	34.0
O=C1NC2(CCCCC2)N=C1c1ccc(Br)cc1	0.4	0.8	-0.0584	4.2	20.5	57.1*
CSc1nc(N(C)NC(=O)c2ccc(Cl)cc2)c2ccccc2n1	1	0.8	-0.0399	2.4	17.4	-0.3
COC(=O)C1CCN(C(=O)COC(=O)CC(NC(N)=O)c2ccc(Cl)cc2)CC1 (configuration not stated)	0.8	0.7	-0.151	.	29.6	18.7
Cc1cc2ncn(-c3ncnc4sc5c(c34)CCC(C)C5)c2cc1C (configuration not stated)	0.2	0.6	.	15.1	42.6	80.1*
Cc1ccccc1NS(=O)(=O)c1cc(C(=O)Nc2ccccc2-c2ccccc2)ccc1Cl	0.6	0.2	-3.39*	11.2	84.3*	35.9
CCOC(=O)C1(S(=O)(=O)c2ccccc2)CCN(Cc2ccc(Cl)cc2)CC1	0.5	0.7	-3.07	9.2	30.2	45.9
Cc1ccc(-c2nc3ncccn3c2Nc2ccc3c(c2)OCO3)o1	.	.	-0.0203	10.0	.	.
CSc1nc2cc(S(=O)(=O)N3CCOCC3)ccc2s1	0	0.4	-0.0845	4.2	62.7*	99.4*
CCOc1ccc2[nH]c3c(N4CCN(c5ccccn5)CC4)ncnc3c2c1	0.2	0.3	-0.142	11.7	68.8*	80.0*
CCCC(c1nnnn1CCc1ccccc1)N1CCC(C(N)=O)CC1 (configuration not stated)	.	.	0.0616	2.7	.	.
O=C(/C=C/c1ccccc1)NC(=S)NNC(=O)Cc1cccs1	.	.	-4.08*	3.6	.	.
COc1ccc(CCNC(=O)CSc2nc3cc(Cl)ccc3o2)cc1OC	0.8	0.3	0.0547	8.8	65.9*	24.8
CCn1cc(S(=O)(=O)CC(=O)N2CCc3ccccc32)c2ccccc21	.	.	-0.0418	.	.	.
Cc1nc(N)sc1-c1csc(Nc2ccccc2)n1	0.2	0.2	-0.394	7.4	83.1*	85.0*
COc1ccc(NC(=O)CCN2CCN(S(=O)(=O)c3cc(Cl)ccc3OC)CC2)cc1	0	0.4	.	7.4	64.8*	96.8*
Cc1ccccc1-n1nc2c(c1NC(=O)c1ccc(S(=O)(=O)N(C)C)cc1)CSC2	1.1	1	-1.14	-1.3	4.4	-13.2
Cc1ccc(N=Cc2cccc(O)c2O)c(C)c1	0.9	1	0.0626	8.5	3.2	11.6
OCCN(Cc1ccccc1)Cc1ccc(C(F)(F)F)cc1	0	0.5	-0.66	12.9	50.3*	95.4*
O=C(Nc1c2c(nn1-c1ccc(F)cc1)CSC2)c1ccc(S(=O)(=O)N2CCOCC2)cc1	0.9	0.6	-5.58*	-2.9	36.7	12.8
Cc1nn(C)c(C)c1S(=O)(=O)N1CCCC(C(=O)NCC2COc3ccccc3O2)C1 (configuration not stated)	1	1.3	0.901	7.8	-34.7	4.2
O=C(OCCN1CCOCC1)C(c1ccccc1)c1ccccc1	0.3	0.4	-0.604	.	56.4*	69.9*
COc1ccc(OC)c(NC(=O)c2cc(-c3ccc(C)cc3O)n[nH]2)c1	0.9	2.9*	0.636	5.4	-191.9	9.6
Cc1csc(NC(=O)c2ccc(C)c(S(=O)(=O)N3CCCCC3)c2)n1	0.9	0.7	-1.34	1.7	26.8	13.8

Bioassay records (PubChem BioAssay)
